Only some compounds are listed: those with a hit (about 2.1% of all), similar ones and a draw of the others.
Autophagy mod: autophagy modulators in MEF cells, primary screen, imaging, high-content, MEF GFP-LC3 | MEF GFP-LC3 puncta imaging; test concentration mostly 10 µM | calls only at 10 µM (by protocol) | actives 0.98% (n = 190,000);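 active means percentage of spot-positive cells more than 3 SD above its plate mean, without a fluorescence outlier flag or 80% toxicity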;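 further: spot-positive cell cutoff set from DMSO-treated cells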
Hsp70 activator: Hsp70 transcriptional activators, primary screen, cell-based, HeLa, Hsp70 promoter luciferase, luminescence, 10 µM; activation, % at 10 µM; HeLa Hsp70 promoter luciferase reporter; scaled: vehicle 0, proteasome-inhibitor control 100%; actives 0.04% (n = 200,000);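 active means activation above the mean across all tested compounds plus 3 SD, cutoff set per campaign, cut at about 5.5% in these data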;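 further: 100% = MG132 at 30 µM as the positive control and 0% = DMSO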
Dynein transport: inhibitors of GR-EGFP nuclear translocation, primary screen, dynein cargo transport inhibitor project, imaging, high-content, 3617.4 mouse cells; test concentration mostly 20 µM; stimulated with dexamethasone, 1 µM; hits give low values; z-score, hits read low; actives 0.47% (n = 220,000);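 active means plate z-score of nuclear minus cytoplasmic receptor signal below a set negative limit, without overly bright fluorescence or cell loss, cut at about -3.5 in these data, passing the limit was not always enough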;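 further: z-score of nuclear minus cytoplasmic ring GR-EGFP intensity difference per well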
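Buffer or medium: tet-free medium with charcoal-stripped serum / Also added: dexamethasone agonist, 1.0 µM final, for 30 min / Timing: induction 48 h, compound 1 h, agonist 30 min / Measured by: high-content fluorescence imaging after fixation / Read-out: nuclear-to-cytoplasmic GR-EGFP distribution per well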
b-catenin transl: modulators of beta-catenin nuclear translocation, primary screen, imaging, HeLa cells, immunofluorescence, high-content. actives 0.3% (n = 190,000). nuclear translocation activity, % at 5 µM. AID 1665, 2009;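 active means nuclear translocation activity above 50% at 5 µM, with a well cell count of 50 or more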;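 further: per-cell ratio of nuclear to cytoplasmic median beta-catenin stain intensity; plate controls were DMSO negative control for no effect and GSK-3 inhibitor IX positive control for full effect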
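Test system: human HeLa cell line; Doses: 5 µM primary, 0.02–20 µM confirmation; Incubation: 24 h compound exposure, 37°C; Detection: beta-catenin immunofluorescence imaging with DAPI; Read-out: beta-catenin nuclear/cytoplasmic ratio, % activation.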
MT stabilize HCS: microtubule stabilizers in HeLa cells, primary screen, imaging, high-content imaging. actives 0.83% (n = 200,000). % tubulin-high responders, % at 10 µM. HeLa tubulin immunostaining HCS, 24 h; share of cells brighter than vehicle mean+2SD;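 active means plate Z-score above 3 for both tubulin-high and condensed-nucleus cell shares, with cell loss under 80%, at 10 µM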;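 further: anti alpha tubulin signal scored within the nucleus-defined area of each cell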
* hit, by the source's call; i = inactive; nt = not tested or not shown; + = active, no number.

SMILES	Autophagy mod	Hsp70 activator	Dynein transport	b-catenin transl	MT stabilize HCS
Cc1ccc(S(=O)(=O)N(C)c2ccc3sc(C)nc3c2)cc1	i	2	-1.1	-2	18*
CCOc1cc(CNc2ccc(N3CCCC3)cc2)cc(Cl)c1OC	i	0	0.32	4	6
COC(=O)CSc1nc(C)cc(C(F)(F)F)c1C#N	i	0	-0.39	-1	2
CN(C)CCN1CC(O)=C(c2nc3ccccc3s2)C1=N	nt	nt	-0.66	1	nt
CC(=O)N1CCc2c(sc(NC(=O)c3ccc(S(=O)(=O)N(C)C)cc3)c2C#N)C1	nt	0	-0.55	nt	5
Cc1ccccc1OCC(O)Cn1c(=N)n(CCN2CCOCC2)c2ccccc21 (stereo not drawn)	i	0	2.1	-4	5
CC(C)(CN1CCc2ccccc2C1)NS(=O)(=O)c1ccc(Cl)cc1	nt	nt	-0.2	2	nt
O=C(Oc1ccc(Br)cc1C(=O)/C=C/c1ccccc1F)c1ccco1	i	0	-5.8*	nt	2
O=[N+]([O-])c1cc(-c2cnc3ccccc3n2)ccc1Oc1ccc(Cl)cc1	+	0	0.45	-1	6
COc1ccc(C2=NOC(C(=O)O)C2)cc1 (stereo not drawn)	i	0	0.99	2	2
Cc1cc(=O)oc2cc(OCC(=O)Nc3ccc(S(=O)(=O)N(C)C)cc3)ccc12	nt	nt	0.94	-2	nt
N#Cc1sc2nc(-c3cccs3)cc(-c3ccc(Cl)cc3)c2c1N	+	0	1.7	1	14
C=CCn1c(SCc2csc(C)n2)nc2sc3c(c2c1=O)CCCC3	i	0	-0.55	nt	2
COc1ccc(C2CC(=O)c3cnn(-c4nc(C)cc(C)n4)c3C2)cc1 (stereo not drawn)	i	0	-0.92	9	40*
CCc1nnc(NC(=O)CSc2nc(C)c3c(c2C#N)CCCC3)s1	i	0	0.23	4	26*
CCCCCCCCCCCCCCCC[n+]1cccc2ccccc21	i	0	-5.2*	50	73
N#C/C(=C/c1ccc(-c2ccc(S(N)(=O)=O)cc2)o1)c1nc2ccccc2s1	+	0	-5.4	9	4
C=CCNCC(=O)N1N=C(c2ccc3ccccc3c2)CC1c1ccc(OC)cc1 (stereo not drawn)	+	0	-0.24	-2	3
CC(C)CN=C(NS(=O)(=O)c1ccccc1)C(Cl)(Cl)Cl	i	0	-2.7	52*	6
COc1ccc(CCN2C(=O)CSC2c2ccc(OC)c(OC)c2)cc1OC (stereo not drawn)	i	-1	0.23	1	2
CCCCCCC(=O)N(O)C1CC(=O)N(c2ccc(Br)cc2)C1=O (stereo not drawn)	i	0	-0.9	-6	5
Cc1ccccc1C([O-])=Nc1ccc[n+](-c2nc3ccccc3nc2NS(=O)(=O)c2ccccc2)c1	nt	nt	0.16	-2	nt
FC(F)(F)c1ccc(/C=N/N2CCN(Cc3cccc4ccccc34)CC2)cc1	i	0	-0.64	0	3
Cc1cnc(CN2CCCC(C(=O)c3ccc4c5c(cccc35)CC4)C2)[nH]1 (stereo not drawn)	+	0	1.3	0	2
Nc1c(C(=O)Nc2ccc(S(=O)(=O)N3CCCC3)cc2)sc2nc3cc4c(cc3cc12)CCC4	+	0	-2.5	2	28*
SMILES	Autophagy mod	Hsp70 activator	Dynein transport	b-catenin transl	MT stabilize HCS
CC1(C)Cc2nc3sc4c(SCC(=O)NCc5ccccc5)ncnc4c3cc2CO1	+	0	-0.012	nt	35*
COC(=O)c1ccc(Oc2cc(C)nc(-n3nc(C)cc3C)n2)cc1	i	1	0.58	nt	20*
N#Cc1c(C(F)(F)F)cc(-c2ccco2)nc1SCc1ccncc1	i	0	-0.76	4	10
CCS(=O)(=O)Nc1ccc(C2=NN(C(=S)Nc3ccccc3)C(c3ccco3)C2)cc1 (stereo not drawn)	i	-1	-0.0062	0	22*
CC/C(=N/Nc1cccc(Cl)c1)c1cnnc(SC)n1	i	0	-0.82	4	6
CSc1nc2ccccc2cc1/C=C(\C#N)c1cccc(Cl)c1	+	0	-10	0	34*
COc1ccccc1-n1cnc2cc(NC(=O)c3ccco3)ccc21	i	0	0.15	62*	52*
Cc1nn2c(COc3ccc(NC(=O)c4ccccc4Cl)cc3)nnc2c2ccccc12	i	0	0.28	-1	18*
CCCCCCc1cc2cc(C(N)=O)c(=N)oc2cc1O	i	0	-1.2	nt	2
Cc1noc(C)c1COc1cccc(C(=O)NCCc2c[nH]c3ccccc23)c1	i	0	0.37	-1	24*
Cc1[nH][nH]c(=O)c1C(c1c(C)[nH][nH]c1=O)c1cn(Cc2ccccc2Cl)c2ccccc12	i	0	0.11	18	25*
Cc1cc(=O)[nH]c(N/N=C/C2=C(N3CCOCC3)C(=C\c3ccc(Cl)cc3)/CC2)n1	+	-1	-1.3	10	18
CC(C)N(C(=O)c1ccc2nc(-c3ccccc3)c(-c3ccccc3)nc2c1)C(C)C	i	0	-0.086	-1	3
O=[N+]([O-])c1ccc(OCCO)c(P(=O)(c2ccccc2)c2ccccc2)c1	nt	nt	-0.38	0	nt
CCN(CC)C(=O)c1sc2nc(-c3cccs3)cc(-c3cccs3)c2c1N	nt	nt	0.95	-4	nt
O=C(C1CC1)N1CCC(c2nc(-c3ccc(S(=O)(=O)N4CCCC4)cc3)no2)CC1	i	0	0.5	nt	1
CCc1ccc2nc(SCC(=O)N3CC(=O)Nc4ccccc43)c(C#N)cc2c1	+	0	-0.47	-1	14
O=C(c1cnn2c(C(F)F)cc(-c3ccccc3)nc12)N1CCc2ccccc21	i	0	-0.055	2	5
CCOC(=O)c1ccc(Oc2cc(C)nc(SC)n2)cc1	i	0	-0.81	0	44*
Cc1c(CCC(=O)O)c(=O)oc2cc3occ(-c4ccc(F)cc4)c3cc12	i	0	2	-1	3
CCOc1ccc(N(CC(=O)N/N=C/c2cc([N+](=O)[O-])ccc2Cl)S(C)(=O)=O)cc1	i	0	-0.16	-1	1
O=c1cc(-c2ccccc2)[nH]c2ccc(F)cc12	i	0	0.095	nt	8
Cc1ccc2nc(/C(C#N)=C\c3cc(O)ccc3[N+](=O)[O-])[nH]c2c1	i	-1	-0.86	-3	1
CCN(CC)c1ccc(/C=N/N(c2ccccc2)c2ccccc2)c(O)c1	i	0	-0.2	0	4
